OX1R antag-1 = human HCRTR1 antagonism. CHO/OX1R cells, Fluo-8 calcium fluorescence, orexin A. AID 434989. hit rate 0.43% among 330,000. inhibition, % at 5 µM. O43613;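 active = inhibition above its plate's threshold, mean inhibition of all tested compounds on the plate plus 3 SD, cut at about 37% in these data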;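 note: 0% = orexin A challenge wells and 100% = SB-334867-A antagonist wells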
Target sequence (O43613 whole entry, looked up): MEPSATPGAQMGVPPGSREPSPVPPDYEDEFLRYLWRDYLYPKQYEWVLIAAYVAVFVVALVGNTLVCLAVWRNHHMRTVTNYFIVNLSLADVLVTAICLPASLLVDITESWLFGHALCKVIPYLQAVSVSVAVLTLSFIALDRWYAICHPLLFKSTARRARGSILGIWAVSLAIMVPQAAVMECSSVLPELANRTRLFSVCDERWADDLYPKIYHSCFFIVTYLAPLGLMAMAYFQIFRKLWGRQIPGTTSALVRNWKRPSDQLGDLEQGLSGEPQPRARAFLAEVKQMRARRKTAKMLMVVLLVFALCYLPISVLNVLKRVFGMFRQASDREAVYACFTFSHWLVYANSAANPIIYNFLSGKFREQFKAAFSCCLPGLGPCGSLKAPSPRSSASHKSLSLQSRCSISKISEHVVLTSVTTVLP
OX1R antag-2 = OX1R (human) antagonism; OX1R-expressing cells, FRET antagonist read-out; hit rate 1.8% among 330,000; inhibition, % at 6.6 µM; AID 485270; in the data active = inhibition mostly above about 38%, no sharp cut-off; inactive = mostly below about 40%;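 note: 0% = agonist challenge alone and 100% = reference antagonist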
TAAR1 ag = agonists of human TAAR1; Q96RJ0; CHO RD-HGA16 TAAR1, Fluo-8 calcium fluorescence; vehicle wells 0%, saturating PEA agonist 100%; activation, % at 3 µM; hit rate 0.99% among 360,000; AID 624467;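 active = activation above the mean activation of all test compounds in the run plus 3 SD, cut at about 38% in these data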
Target sequence (Q96RJ0 whole entry, looked up): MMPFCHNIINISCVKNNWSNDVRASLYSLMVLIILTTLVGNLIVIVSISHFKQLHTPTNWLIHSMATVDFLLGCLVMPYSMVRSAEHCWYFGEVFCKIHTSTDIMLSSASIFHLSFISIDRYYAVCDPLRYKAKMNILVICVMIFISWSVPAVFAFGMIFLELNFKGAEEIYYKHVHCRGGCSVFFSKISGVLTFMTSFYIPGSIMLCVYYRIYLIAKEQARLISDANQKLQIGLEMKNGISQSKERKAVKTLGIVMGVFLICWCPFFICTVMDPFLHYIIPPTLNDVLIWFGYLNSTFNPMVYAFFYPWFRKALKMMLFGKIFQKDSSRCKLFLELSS
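Signal – calcium-sensitive Fluo-8 signal, excitation 470-495, emission 515-575 nm · System – RD-HGA16 (CHO) cells co-expressing Gα16 and hTAAR1 · Incubation – 17-24 h seeding, 75 min 37 °C dye, 30 min RT · Compound dosing – 3 µM single concentration · Repeats – no replicates (n 1)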
TAAR1 antag = human TAAR1 antagonism; CHO RD-HGA16 TAAR1, Fluo-8 calcium fluorescence, antagonist; inhibition, % at 3 µM; hit rate 1.5% among 360,000; Q96RJ0; AID 624466;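 active = inhibition above a per-plate cutoff, the mean inhibition of test compounds on that plate plus 3 SD, cut at about 49% in these data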;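 note: 0% = DMSO plus EC80 beta-PEA response and 100% = DMSO alone without agonist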
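Test system – hTAAR1-expressing CHO RD-HGA16 cells, Gα16-coupled · Also added – β-PEA at EC80 concentration, post-compound challenge · Compound – 3 µM, single point · Incubation – dye loading 75 min at 37 °C, then 30 min room temperature · Measured by – Fluo-8 intracellular calcium dye fluorescence, real-time kinetic reads · Benchmarks – vehicle and agonist controls · Replicates – singlicate, one well per test compound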
CHO parental Ca = counter-screen for OX1R antagonists: effect in parental CHO cells | parental CHO-K1, ATP-induced calcium, Fluo-8 fluorescence | inhibition, % at 5.6 µM | hit rate 0.63% among 330,000;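 active = inhibition above that plate's mean sample inhibition plus 3 SD, cut at about 26% in these data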;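 note: 0% = ATP-challenged DMSO wells and 100% = DMSO wells without ATP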
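material = parental CHO cells | also added = ATP as calcium-mobilizing challenge | dosing = single point at 5.6 µM | detection = intracellular calcium via Fluo-8 no-wash fluorescent dye | read-out = % inhibition | benchmarks = low control ATP plus DMSO, high control DMSO only | repeats = one well per compound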
GPR7 antag = antagonists of human GPR7 (neuropeptides B/W receptor 1) | hit rate 1.1% among 290,000 | GPR7-expressing cells, fluorescence antagonist assay | inhibition, % at 4.4 µM; in the data active = inhibition above about 16%, passing the limit was not always enough;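 note: cells stimulated with the agonist NPW; 0% = agonist with vehicle and 100% = vehicle without agonist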
* = called active by the depositor; . = not tested or not shown. A selection: hits, their analogues and other compounds. The true share with any hit is near 4.6%.

SMILES | OX1R antag-1 | OX1R antag-2 | TAAR1 ag | TAAR1 antag | CHO parental Ca | GPR7 antag
CC1(C)CCN2CCC(C)(C)c3c(O)ccc1c32 | 40.5* | 14.4 | 23.6 | 17.4 | 38.4* | 22.5
Cn1ncc2c(NCCc3ccccc3)nc(Cl)nc21 | . | . | 37.8* | 43.1 | . | .
NC(=O)[C@@H]1CCCNc2c(F)cc([N+](=O)[O-])cc2C(=O)N[C@@H](CCC(=O)O)C(=O)N[C@@H](CO)C(=O)N1 | 5.7 | 60.1* | 7.6 | -7.9 | -2.2 | -11.1
Cc1cc(C(=O)CSc2nc3ccc(Cl)cc3[nH]2)c(C)n1CC1CCCO1 (centres undefined) | 41.7 | 87.8* | 11.9 | 43.0 | 45.4* | -0.1
Nc1ccc(O)c2ccccc12 | 2.6 | 30.8 | . | . | -21.1 | .
CCOc1ccccc1NC(=O)CSc1nc2nc(-c3cccs3)cc(C(F)(F)F)c2c(=O)[nH]1 | -23.9 | 46.9* | -2.5 | -17.3 | -17.6 | -8.4
COc1ccc(C(=O)O)cc1S(=O)(=O)NC(C)C12CC3CC(CC(C3)C1)C2 (centres undefined) | 44.7* | 1.8 | 7.2 | 13.1 | 34.4* | .
CCc1nc2c(OCCOc3ccc(F)cc3)cccn2c1N(C)C(=O)c1ccc(C)cc1 | . | . | 3.7 | -19.0 | . | .
COc1ccc(-c2cc(C(=O)OCC(=O)NC3CC3)c3ccccc3n2)cc1 | -11.7 | 14.7 | 19.2 | -10.6 | -12.0 | .
O=C(NCc1ccccc1)c1ccc(Br)o1 | -4.9 | -2.8 | 15.0 | -2.4 | -7.3 | 10.6
O=C(NC1CCCCC1)NC1C2CC3CC(C2)CC1C3 (centres undefined) | -11.6 | 8.1 | -2.4 | -10.2 | -9.4 | -1.6
CCOC(=O)Cn1c(=O)oc2cc(S(=O)(=O)NC3CCCc4ccccc43)ccc21 (centres undefined) | -7.6 | 7.8 | 1.6 | 18.9 | 14.2 | 27.8*
O=C(Nc1ccc2c(c1)OCCO2)c1ccc(Br)c(S(=O)(=O)N2CCOCC2)c1 | . | . | 17.5 | 54.0* | . | 2.4
O=C(CCNC(=O)OCc1ccccc1)NC1CCCCCC1 | 0.4 | 2.6 | 11.5 | 0.2 | -16.4 | -7.8
CC(=O)c1c(C)[nH]c(C(=O)COC(=O)CN2C(=O)C3CCCCC3C2=O)c1C (centres undefined) | -1.3 | 3.1 | 13.0 | 1.6 | -5.6 | .
COc1ccccc1-c1nc(-c2ccc(Br)o2)no1 | -24.6 | 55.4* | -1.6 | -23.8 | -15.4 | -11.3
O=C1c2ccccc2-c2onc3ccc(Oc4ccccc4)c1c23 | -9.2 | 14.6 | 43.2* | 66.8* | 0.7 | -5.0
O=C(COc1ccccc1)NNC(=O)COc1ccc([N+](=O)[O-])cc1 | 8.9 | 12.5 | -0.1 | 11.9 | -2.8 | -7.6
Cc1ccc(C(=O)NCCc2ccccc2)cc1 | 4.4 | 9.7 | . | . | -3.2 | -12.5
O=C(CN1C(=O)/C(=C/c2ccccc2)Sc2ccccc21)NCCCN1CCOCC1 | -0.8 | 9.2 | 0.3 | -0.8 | -18.3 | -1.9
CN(C)S(=O)(=O)c1ccc(NC(=O)/C=C/c2ccccc2Cl)cc1 | -18.4 | 19.7 | 13.0 | 3.7 | -11.7 | -10.2
CCOC(=O)Cc1csc(NC(=O)Nc2ccc(OC(F)(F)F)cc2)n1 | -0.7 | 24.6 | 8.5 | -25.3 | 28.8* | 7.4
COCCCNC(=O)CN(c1cc(Cl)ccc1OC)S(C)(=O)=O | -3.5 | 1.3 | 11.9 | -4.3 | -4.0 | -10.4
O=C(O)c1cc2ccccc2c(N=Nc2cccnc2)c1O | -12.5 | 73.6* | . | . | -8.3 | -16.6
O=C(N/N=C/c1ccco1)c1cc([N+](=O)[O-])cc([N+](=O)[O-])c1 | -6.3 | 63.6* | 7.0 | -1.4 | -14.2 | -13.2
SMILES | OX1R antag-1 | OX1R antag-2 | TAAR1 ag | TAAR1 antag | CHO parental Ca | GPR7 antag
CCn1c(C)c(C)c2cc(C(=O)NCCN3CCCCCC3)ccc21 | -24.2 | 9.9 | -1.1 | -27.5 | -18.8 | -14.2
CC(=O)c1ccc(N2CCC(c3cc(-c4ccc(Cl)cc4)n[nH]3)CC2)c([N+](=O)[O-])c1 | 15.4 | 27.9 | . | . | 43.2* | 1.2
N#CC(/C(=N/S(=O)(=O)c1cccs1)c1ccccc1)c1nc2ccccc2[nH]1 (centres undefined) | -17.8 | 43.1* | 14.7 | 30.2 | -12.1 | 4.0
CC(NC(=O)C(=O)N1CCCCC1)C(c1cccs1)N1CCN(C)CC1 (centres undefined) | 8.0 | 6.4 | 0.3 | 0.6 | -2.8 | 5.5
O=c1ccc2cc3c([nH]c4ccc(Br)cc43)oc-2c1O | 6.7 | 33.1 | 38.2* | 10.6 | -6.4 | -1.2
Cc1ccc(-c2nc3cccnc3o2)cc1NC(=O)COc1ccc(C(C)(C)C)cc1 | 37.2 | 62.6 | 16.9 | 68.6* | 40.0* | -19.8
c1ccc2sc(C3CCN(Cc4nnnn4Cc4ccc5c(c4)OCO5)CC3)nc2c1 | -13.2 | 21.8 | 6.4 | 15.0 | -9.7 | -9.2
COc1ccc(OC(C)C(=O)NC2CCCCCC2)cc1 (centres undefined) | -11.7 | 4.7 | 0.6 | -18.3 | -15.5 | 0.5
O=C(CSc1nnc2n1CCCN2)c1ccc([N+](=O)[O-])cc1 | -15.0 | 50.9* | 1.0 | -12.3 | -20.8 | -0.8
CN1C(=S)SC(N(O)C(=O)NC2CCCCC2)C1(C)C (centres undefined) | -13.4 | 10.5 | 8.1 | -1.4 | -11.2 | -3.7
O=C(CCc1ccccc1)Nc1ccccc1C(F)(F)F | -12.6 | 10.8 | -1.0 | 10.7 | -6.4 | -1.3
Cc1ccc(S(=O)(=O)CCc2nnc(N)s2)cc1 | -13.3 | 6.5 | 1.5 | -4.5 | -4.1 | -2.8
Cc1cccc(Nc2nc(N)nc(N)c2N=O)c1 | . | . | 45.5* | -56.0 | . | .
COc1ccc(NCc2nnc(SCC(=O)c3ccc(OC)cc3)n2C)cc1 | -14.9 | 43.7 | 1.6 | 8.8 | -24.9 | -7.4
Cc1ccccc1NC(=O)Cc1nc(COC(=O)COc2ccccc2C(C)C)cs1 | 28.4 | -3.9 | 1.7 | 54.6* | -26.3 | .
CN(CCCC(=O)NCCc1ccccc1)S(=O)(=O)c1ccc([N+](=O)[O-])cc1 | -7.0 | 46.0* | 5.3 | 1.6 | -12.2 | 0.0
COC(=O)[C@]12CCCCC=C1N(Cc1cccc3ccccc13)C(=O)[C@H](CC(=O)NCc1ccc(OC)c(OC)c1)C2 | . | . | 27.2 | 49.1* | . | .
COc1cccc(NC(=O)CN2CCN(c3ccc(F)cc3)CC2)c1 | -18.2 | 23.9 | 6.3 | -18.7 | -23.1 | -5.2

High-throughput results (PubChem BioAssay)
